{
  "source": "PubChem BioAssay AID624362",
  "about": "(Broad Institute, 2012)",
  "tested_on": "MALME3 melanoma viability, CellTiter-Glo ATP luminescence, 24 h",
  "experiment": "cytotoxicity in MALME3 melanoma cells – cell-based, CellTiter-Glo luminescence, dry powder, set 3, orthogonal assay for MITF inhibitor project, dose response (AID 624362)",
  "how_it_was_run": "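Material: MALME3 melanoma cell line | Buffer or medium: Phenol-red-free IMDM supplemented with 10% FBS | Incubation: Compound exposure at 37 °C, cells plated one day earlier | Technique: CellTiter-Glo luminescence measuring cellular ATP | Read-out: Cell viability inferred from cellular ATP level | Controls: Parthenolide at 27 µM as positive control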",
  "note": "Calls of active or inactive are those of the source.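 The calls were made as follows: active = compounds cutting cell ATP signal whose AC50 is at most twice their top valid dose; inconclusive = flat curve with 30 to 70% signal loss, or poor fit; inactive = the rest.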",
  "data": [
    {"compound": "O=C1C=C(NS(=O)(=O)c2cccs2)C(=O)c2ccccc21", "values": [
      {"measurement": "AC50", "result": 15.3, "unit": "µM"}
    ]},
    {"compound": "COC1=C(NS(=O)(=O)c2ccc(Br)cc2)C(=O)c2ccccc2C1=O", "values": [
      {"measurement": "AC50", "result": 14.7, "unit": "µM"}
    ]},
    {"compound": "COC1=C(NS(=O)(=O)c2cccs2)C(=O)c2ccccc2C1=O", "values": [
      {"measurement": "AC50", "result": 23.4, "unit": "µM"}
    ]},
    {"compound": "O=C1C=C(NS(=O)(=O)c2ccccc2)C(=O)c2ccccc21", "values": [
      {"measurement": "AC50", "result": 11.6, "unit": "µM"}
    ]},
    {"compound": "O=C1C=C(Nc2ccccc2)C(=O)c2ccccc21", "values": [
      {"measurement": "AC50", "result": 2.89, "unit": "µM"}
    ]},
    {"compound": "NC1=C(NS(=O)(=O)c2cccs2)C(=O)c2ccccc2C1=O", "values": [
      {"measurement": "AC50", "result": 16.8, "unit": "µM"}
    ]},
    {"compound": "NC1=C(NS(=O)(=O)c2ccc(Br)s2)C(=O)c2ccccc2C1=O", "values": [
      {"measurement": "AC50", "result": "> 70 µM (inactive)"}
    ]},
    {"compound": "NC1=C(NS(=O)(=O)c2ccccc2)C(=O)c2ccccc2C1=O", "values": [
      {"measurement": "AC50", "result": 15, "unit": "µM"}
    ]},
    {"compound": "O=C1C(Nc2ccccc2)=C(c2ccccc2)C(=O)c2ccccc21", "values": [
      {"measurement": "AC50", "result": 36, "unit": "µM"}
    ]},
    {"compound": "O=C1C=C(NS(=O)(=O)c2ccc(Br)cc2)C(=O)c2ccccc21", "values": [
      {"measurement": "AC50", "result": 14.3, "unit": "µM"}
    ]},
    {"compound": "COC1=C(Nc2ccccc2)C(=O)c2ccccc2C1=O", "values": [
      {"measurement": "AC50", "result": 7.46, "unit": "µM"}
    ]},
    {"compound": "O=C1C(NS(=O)(=O)c2ccccc2)=C(c2ccccc2)C(=O)c2ccccc21", "values": [
      {"measurement": "AC50", "result": "> 70 µM (inactive)"}
    ]}
  ]
}
